Experiment [1] is described as follows: Her2 expression decrease, cell viability multiplex – SKBR3 breast tumor cells, AlphaScreen, ATP viability, primary screen (AID 461;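 active means Her2 level under about 52% in both replicate screens, with viability over 70% of control, limit read from the data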;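 on Her2 level: lower value means less Her2 protein in the cells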;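 on viability: percent of carrier control wells set as 100% viability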). As to conditions: SKBR3 Her2 protein level, 18-24 h, measured here: SKBR3 viability, ATP luminescence, at 10 µM. In general terms: Bead proximity is the source of the signal in Alpha formats.
Experiment [2] concerns the target Receptor tyrosine-protein kinase erbB-2 (Homo sapiens) (UniProt P04626). The experiment is described as above. The note with it: 18-24 h, at 10 µM, stronger effect = lower value.
A short description of experiment [3]: reduced viability of SK-BR-3 breast cancer cells – cell-based, 24 h, human, pilot screen (AID 572;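 active means viability at or below 10% of carrier control in both of two separate runs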;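 further: compound exposure lasted between 18 and 24 h rather than exactly 24 h; 100% = carrier-treated control wells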). As to conditions: SK-BR-3 viability, CellTiter-Glo luminescence, at 10 µM, stronger effect = lower value. (In general: In ATP-based viability assays light output follows the ATP content of the culture.)
The nature of experiment [4]: HUVEC growth inhibition – cell-based, human, primary screen (AID 575;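 active means viability at or below 30% in both replicate assays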;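 further: 100% = median of untreated cell wells with 0.1% DMSO on each plate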). As to conditions: HUVEC proliferation, CellTiter-Glo luminescence, 72 h; at 10 µM; stronger effect = lower value. In a few lines:
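Test system: HUVEC primary cells. Quantity: 1250 endothelial cells in each well. Dosing: single-point 10 µM, DMSO 0.1% final. Incubation: 72 h treatment at 37 °C. Measured by: CTG luminescence. Control set: DMSO cell controls and MePR drug controls. Plate: collagen-coated 384-well format.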

Experiment [5] is described as follows: H69AR cell proliferation blockers – human, duplicate replicates, primary screen (AID 580).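 Further: 100% = mean luminescence of untreated wells and 0% = no signal.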 The note with it: H69AR lung tumor cells viability, ATP luminescence, 72 h; at 10 µM; stronger effect = lower value.
Experiment [6] is described as follows: MRP1 drug-resistance reversers in H69AR cells – cell-based, doxorubicin co-treatment, pilot screen (AID 601;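 active means viability loss from added drug above about 55%, and viability with drug at most 40%, in both replicates, limit read from the data, passing the limit was not always enough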). As to conditions: CellTiter-Glo, 72 h, at 10 µM; for differential viability (reversal): stronger effect = higher value.
Experiment [7] in a line: yeast transport mutant growth inhibition pilot in 384-well plates, post-Golgi transport modulator project (AID 636; in the data active means inhibition above about 31%). The note with it: absorbance 615 nm, about 18 h, stronger effect = higher value.
The nature of experiment [8]: growth suppression of yeast trafficking mutant, preliminary HTS, modulators of trafficking downstream of Golgi apparatus project, 1536-format plate, OD 615 nm (AID 637; in the data active means inhibition above about 30%). As to conditions: yeast transport mutant growth, absorbance 615 nm, 18 h; stronger effect = higher value.
Where [9] appears, read: H69AR cells + 2 uM doxorubicin, measured here: viability with 2 uM doxorubicin, stronger effect = lower value.
[10] abbreviates: H69AR cells, compound alone cytotoxicity.

The source made the active and inactive calls.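 How the source made its calls, unless noted: active means viability at or under a set limit in both replicates, limit being median viability minus 3 SD (cut at about 48% in these data, passing the limit was not always enough); inconclusive means at or under the limit in just one replicate; inactive means at or above the limit in both replicates.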

Receptor tyrosine-protein kinase erbB-2 (Homo sapiens), sequence (P04626 whole entry, looked up): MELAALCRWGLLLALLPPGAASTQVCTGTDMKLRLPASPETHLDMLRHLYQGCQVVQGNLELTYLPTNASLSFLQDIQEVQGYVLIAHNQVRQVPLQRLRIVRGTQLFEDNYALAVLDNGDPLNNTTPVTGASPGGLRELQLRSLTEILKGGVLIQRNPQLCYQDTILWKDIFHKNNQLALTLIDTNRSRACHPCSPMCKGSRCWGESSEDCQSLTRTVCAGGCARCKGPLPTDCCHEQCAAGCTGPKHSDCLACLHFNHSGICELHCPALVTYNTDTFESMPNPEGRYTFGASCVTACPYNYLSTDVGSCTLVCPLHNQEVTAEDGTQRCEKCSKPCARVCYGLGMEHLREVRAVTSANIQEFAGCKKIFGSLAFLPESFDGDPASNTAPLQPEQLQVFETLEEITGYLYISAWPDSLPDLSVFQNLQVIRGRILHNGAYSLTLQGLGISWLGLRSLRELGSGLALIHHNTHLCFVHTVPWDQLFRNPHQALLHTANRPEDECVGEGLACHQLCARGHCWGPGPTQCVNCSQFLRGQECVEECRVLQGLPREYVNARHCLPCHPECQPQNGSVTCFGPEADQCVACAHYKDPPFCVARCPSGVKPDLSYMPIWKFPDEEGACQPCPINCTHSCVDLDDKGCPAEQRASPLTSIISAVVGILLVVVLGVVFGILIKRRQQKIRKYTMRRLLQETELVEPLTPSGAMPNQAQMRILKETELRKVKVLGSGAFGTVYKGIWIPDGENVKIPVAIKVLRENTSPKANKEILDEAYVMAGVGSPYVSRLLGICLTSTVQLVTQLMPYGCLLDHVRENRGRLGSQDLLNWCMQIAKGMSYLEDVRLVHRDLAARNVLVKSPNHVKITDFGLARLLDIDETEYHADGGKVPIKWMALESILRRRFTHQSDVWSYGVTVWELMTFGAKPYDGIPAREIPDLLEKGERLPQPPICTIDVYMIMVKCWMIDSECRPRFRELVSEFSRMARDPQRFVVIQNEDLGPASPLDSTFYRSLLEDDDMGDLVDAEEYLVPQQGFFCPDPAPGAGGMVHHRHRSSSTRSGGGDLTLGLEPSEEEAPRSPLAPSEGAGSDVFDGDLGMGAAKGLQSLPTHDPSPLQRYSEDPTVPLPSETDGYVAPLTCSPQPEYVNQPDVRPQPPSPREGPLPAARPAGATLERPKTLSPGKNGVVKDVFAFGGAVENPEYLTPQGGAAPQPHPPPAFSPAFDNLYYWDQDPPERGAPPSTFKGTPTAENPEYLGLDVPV

For the compound `Cc1ccc(C)c(NC(=O)c2ccc3c(c2)N(Cc2ccc(F)cc2)C(=O)CS3=O)c1` (stereo not given), the viability (commonly a read-out of living cells in per cent, often relative to untreated cells) in experiment [1] was 85.5%; in experiment [3] it was 85.5% (inactive); in experiment [4] it was 95.2% (inactive); in experiment [5], 97.1% (inactive); in experiment [6] (setting [9]) it was 93.1%; in experiment [6] (setting [10]), 97.1%. Moreover, the Her2 level in experiment [2] was 102% (inactive). Also, the differential viability (reversal) in experiment [6] (H69AR cells + 2 uM doxorubicin) is 3.96% (inactive). For the same compound, the inhibition (commonly the change of the read-out against control, counted positive when it falls) in experiment [7] is -1.6% (inactive); in experiment [8], -0.66% (inactive).

Consider `CCOC(=O)C1CCN(c2c(N3CCCCCC3)c(=O)c2=O)CC1`, for which the viability in experiment [1] was 97%; in experiment [3], 97% (inactive); in experiment [4] it was 87.9% (inactive); in experiment [5], 98% (inactive); in experiment [6] (setting [9]), 97.1%; in experiment [6] (setting [10]), 98%. Further, in experiment [2], the Her2 level was 100% (inactive). In addition, the differential viability (reversal) in experiment [6] (H69AR cells + 2 uM doxorubicin) is 0.92% (inactive). In addition, the inhibition in experiment [7] was -1.67% (inactive); in experiment [8] it was -0.33% (inactive).

In the case of `Cc1ccc(CSC2=NCCN2C(=O)c2ccco2)cc1`, the viability was 95.5% in experiment [1]; 95.5% (inactive) in experiment [3]; 92.8% (inactive) in experiment [4]; 84.3% (inactive) in experiment [5]; 81.5% in experiment [6] (setting [9]); 84.3% in experiment [6] (setting [10]). The Her2 level in experiment [2] is 98% (inactive). In addition, the differential viability (reversal) in experiment [6] (H69AR cells + 2 uM doxorubicin) was 2.8% (inactive). Further, the inhibition in experiment [7] is -3.85% (inactive); in experiment [8], 3.83% (inactive).

For the compound `Cc1nc2sc(C#N)c(N)c2c2c1CCCC2`, the viability in experiment [1] is 95.5%; in experiment [3] it was 95.5% (inactive); in experiment [4], 85.7% (inactive); in experiment [5] it was 102% (inactive); in experiment [6] (setting [9]) it was 108%; in experiment [6] (setting [10]) it was 102%. The Her2 level in experiment [2] is 78.5% (inactive). Also, the differential viability (reversal) in experiment [6] (H69AR cells + 2 uM doxorubicin) was -6% (inactive). Further, the inhibition in experiment [7] is -1.97% (inactive); in experiment [8], 4.36% (inactive).

Regarding `OC(CNCC1COc2ccccc2O1)COCc1cccs1` (stereo not given), the viability in experiment [1] is 98%; in experiment [3] it was 98% (inactive); in experiment [4] it was 87.5% (inactive); in experiment [5] it was 83.1% (inactive); in experiment [6] (setting [9]), 82.1%; in experiment [6] (setting [10]) it was 83.1%. In addition, the Her2 level in experiment [2] is 89.5% (inactive). In experiment [6] (H69AR cells + 2 uM doxorubicin), the differential viability (reversal) was 0.95% (inactive). Also, the inhibition was -2.08% (inactive) in experiment [7] and -7.94% (inactive) in experiment [8].

For the compound `Cc1[nH]c(=O)[nH]c(=O)c1S(=O)(=O)N1c2ccc(F)cc2CCC1C` (stereo not given), the viability in experiment [1] was 97.5%; in experiment [3], 97.5% (inactive); in experiment [4], 100% (inactive); in experiment [5], 95.7% (inactive); in experiment [6] (setting [9]), 99.6%; in experiment [6] (setting [10]) it was 95.7%. The Her2 level in experiment [2] was 90% (inactive). The differential viability (reversal) in experiment [6] (H69AR cells + 2 uM doxorubicin) is -3.9% (inactive). In addition, the inhibition in experiment [7] was -6.97% (inactive); in experiment [8] it was 3.17% (inactive).

For the compound `CCOc1ccc2[nH]c(=O)c(CN(CCOC)C(=O)N3CCOCC3)cc2c1`, the viability in experiment [1] was 97%; in experiment [3], 97% (inactive); in experiment [4], 102% (inactive); in experiment [5], 92.1% (inactive); in experiment [6] (setting [9]), 101%; in experiment [6] (setting [10]), 92.1%. In addition, the Her2 level in experiment [2] is 90% (inactive). Moreover, the differential viability (reversal) in experiment [6] (H69AR cells + 2 uM doxorubicin) was -8.59% (inactive). The figures for the inhibition in experiment [7] and in experiment [8] were -3.33% (inactive) and 4.59% (inactive), respectively.

Turning to `Cc1csc2nc(CSc3ccc(Cl)cc3)cn12`, the viability in experiment [1] is 97.5%; in experiment [3], 97.5% (inactive); in experiment [4] it was 80.9% (inactive); in experiment [5] it was 88.2% (inactive); in experiment [6] (setting [9]) it was 72.3%; in experiment [6] (setting [10]) it was 88.2%. The Her2 level in experiment [2] is 78% (inactive). For the same compound, the differential viability (reversal) in experiment [6] (H69AR cells + 2 uM doxorubicin) was 15.9% (inactive). The inhibition in experiment [7] was -5.87% (inactive); in experiment [8] it was 3.77% (inactive).

Take `C=CCOc1ccccc1/C=c1\sc2nc(=O)c(C)nn2c1=O`: the viability in experiment [1] is 100%; in experiment [3], 100% (inactive); in experiment [4], 85.1% (inactive); in experiment [5], 72.6% (inactive); in experiment [6] (setting [9]), 83.1%; in experiment [6] (setting [10]), 72.6%. For the same compound, in experiment [2], the Her2 level is 84% (inactive). For the same compound, in experiment [6] (H69AR cells + 2 uM doxorubicin), the differential viability (reversal) is -10.6% (inactive). Moreover, the figures for the inhibition in experiment [7] and in experiment [8] were -8.27% (inactive) and 0.79% (inactive), respectively.

Turning to `Cc1ccc(SCc2[nH]nc3c2C(c2ccc(C)o2)C(C#N)=C(N)O3)cc1` (stereo not given), the viability is 91% in experiment [1]; 91% (inactive) in experiment [3]; 74.3% (inactive) in experiment [4]; 76.8% (inactive) in experiment [5]; 82.4% in experiment [6] (setting [9]); 76.8% in experiment [6] (setting [10]). Also, in experiment [2], the Her2 level was 88% (inactive). In experiment [6] (H69AR cells + 2 uM doxorubicin), the differential viability (reversal) was -5.55% (inactive). Moreover, the inhibition was -7.03% (inactive) in experiment [7] and 2.06% (inactive) in experiment [8].

The values are drawn from PubChem BioAssay.
